Drawing on ChEMBL document CHEMBL3272061, “Experiments of synthesis of dl-camptothecin. 4. Synthesis and antileukemic activity of dl-camptothecin analogues” (J Med Chem, 1976), this text covers ILS, Activity and solubility for 3 compounds.

The source made the active and inactive calls. The calls are words filed in the database; no cut-off is given here.

For series [1], the system named is L1210. The series can be described thus: Antileukemic activity against mouse L1210 cells allografted in BDF1 mouse assessed as increase in life span of host at 139 umol/kg, ip relative to control. The class given is functional. The method in brief: (§1)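 BDF1 mice, 5 weeks old, were inoculated ip with 5×10^5 L1210 cells in 0.1 ml saline. Test groups were 4 male and 4 female mice; controls were 5 male and 5 female. Insoluble compounds were suspended in vehicle. Dosing was ip, either once on the day after inoculation or daily for 5 days. Read-out was increase in life span over controls. Mice alive beyond 30 days were counted as 30 days and scored as survivors.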

The subject of series [2] is L1210. The series can be described thus: Antileukemic activity against mouse L1210 cells allografted in BDF1 mouse assessed as host survival at 5.58 umol/kg, ip after 30 days. To be noted: 5.56 umol/kg, in the assay text read “5.56 umol/kg” for “5.58 umol/kg”. Format: functional, organism-based. The method in brief: (§2)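 BDF1 mice, 5 weeks old; test groups four males + four females, controls five + five. 5×10^5 L1210 cells in 0.1 ml saline given ip. Compound, suspended in suspending vehicle (sodium salt dissolved), injected ip once on the day after inoculation. Survival followed to 30 days; mice surviving beyond 30 days counted as 30 days and scored as survivor fraction; activity as increased life span over controls.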

Series [3] deals with L1210. The series can be described thus: Antileukemic activity against mouse L1210 cells allografted in BDF1 mouse assessed as host survival at 27.8 umol/kg, ip after 30 days. Format: functional, organism-based. The method in brief:
as §1

Series [4] in a line: Solubility of the compound. Format: physicochemical.
For series [5], the system named is L1210. Kind of series: Antileukemic activity against mouse L1210 cells allografted in BDF1 mouse assessed as increase in life span of host at 69.4 umol/kg, ip relative to control. Format: functional. An outline of the steps:
(§3)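 BDF1 mice, 5 weeks old, were inoculated ip with 5×10^5 L1210 cells; test groups had 4 males and 4 females, controls 5 males and 5 females. A single ip dose was given on the day after inoculation, as a suspension in vehicle for the insoluble compounds. Read-out was increase in life span over controls, with survivors past 30 days counted as 30 days.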

In series [6] the test system is L1210. Kind of series: Antileukemic activity against mouse L1210 cells allografted in BDF1 mouse assessed as host survival at 69.4 umol/kg, ip after 30 days. The class given is functional, organism-based. An outline of the steps: as §2
Series [7] concerns L1210. Kind of series: Antileukemic activity against mouse L1210 cells allografted in BDF1 mouse assessed as host survival at 139 umol/kg, ip after 30 days. Format: functional, organism-based. The method in brief: as §1
Series [8] deals with L1210. Kind of series: Antileukemic activity against mouse L1210 cells allografted in BDF1 mouse assessed as host survival at 5 umol/kg, po qd for 5 days measured after 30 days. Format: functional, organism-based.
Series [9] relates to L1210. The series can be described thus: Antileukemic activity against mouse L1210 cells allografted in BDF1 mouse assessed as host survival at 1 umol/kg, ip qd for 5 days measured after 30 days. Format: functional, organism-based. An outline of the steps:
as §1

Series [10] concerns L1210. Kind of series: Antileukemic activity against mouse L1210 cells allografted in BDF1 mouse assessed as host survival at 25 umol/kg, po qd for 4 days measured after 30 days. The class given is functional, organism-based.
Series [11] has as its system L1210. The series can be described thus: Antileukemic activity against mouse L1210 cells allografted in BDF1 mouse assessed as host survival at 5 umol/kg, ip qd for 5 days measured after 30 days. Format: functional, organism-based. An outline of the steps:
as §1

For series [12], the system named is L1210. Kind of series: Antileukemic activity against mouse L1210 cells allografted in BDF1 mouse assessed as host survival at 12.5 umol/kg, po qd for 5 days measured after 30 days. The class given is functional, organism-based.
Series [13] deals with L1210. The series can be described thus: Antileukemic activity against mouse L1210 cells allografted in BDF1 mouse assessed as host survival at 5 umol/kg, sc qd for 5 days measured after 30 days. Format: functional, organism-based.
Series [14] concerns L1210. Kind of series: Antileukemic activity against mouse L1210 cells allografted in BDF1 mouse assessed as host survival at 1 umol/kg, sc qd for 5 days measured after 30 days. The class given is functional, organism-based.
Series [15] has as its system L1210. The series can be described thus: Antileukemic activity against mouse L1210 cells allografted in BDF1 mouse assessed as host survival at 25 umol/kg, sc qd for 5 days measured after 30 days. The class given is functional, organism-based.
Series [16] concerns L1210. Kind of series: Antileukemic activity against mouse L1210 cells allografted in BDF1 mouse assessed as host survival at 12.5 umol/kg, ip qd for 5 days measured after 30 days. The class given is functional, organism-based. An outline of the steps:
as §1

The species entered for series [17] is Mus musculus. Kind of series: Toxicity in mouse L1210 cells allografted BDF1 mouse. Format: organism-based.
Series [18] deals with L1210. Kind of series: Antileukemic activity against mouse L1210 cells allografted in BDF1 mouse assessed as increase in life span of host at 4.87 umol/kg, ip relative to control. The class given is functional. The method in brief: as §3
Series [19] has as its system L1210. Kind of series: Antileukemic activity against mouse L1210 cells allografted in BDF1 mouse assessed as increase in life span of host at 69.8 umol/kg, ip relative to control. Format: functional. An outline of the steps:
as §3

In series [20] the test system is L1210. Kind of series: Antileukemic activity against mouse L1210 cells allografted in BDF1 mouse assessed as increase in life span of host at 27.9 umol/kg, ip relative to control. Format: functional. The method in brief:
as §3

The subject of series [21] is L1210. Kind of series: Antileukemic activity against mouse L1210 cells allografted in BDF1 mouse assessed as host survival at 4.87 umol/kg, ip after 30 days. Format: functional, organism-based. An outline of the steps: as §1

For `CCC1(CC)C(=O)OCc2c1cc1n(c2=O)Cc2cc3ccccc3nc2-1`, the ILS at 139 µmol/kg in series [1] is -11%. Also, the result in series [2], in series [3], in [6] and in series [7] was inactive. The solubility result in series [4] was “Insoluble”. The ILS at 69.4 µmol/kg in series [5] turned out to be 5%.
`C=CCC1(O)C(=O)OCc2c1cc1n(c2=O)Cc2cc3ccccc3nc2-1` (configuration not stated): the result in series [8], in series [9], in [10], in series [11], in [12] and in series [13] was inactive. Further, the result in series [14], in [15] and in [16] was inactive.
In the case of `C#CCC1(O)C(=O)OCc2c1cc1n(c2=O)Cc2cc3ccccc3nc2-1` (racemic), the Activity entry in series [17] is recorded as “Toxic”. In series [18], the ILS at 4.87 µmol/kg was 58%. Further, the ILS at 69.8 µmol/kg in series [19] was above 149%. Besides, in [20], the ILS at 27.9 µmol/kg is above 117%. For the same compound, the result in [21] was inactive. For the same compound, the solubility entry in series [4] is on record as “Insoluble”.
